Results: ChEMBL document CHEMBL4342485, “Discovery of Potent Benzolactam IRAK4 Inhibitors with Robust in Vivo Activity” (ACS Med Chem Lett, 2020)
Calls of active or inactive are those of the source. The calls are words filed in the database; no cut-off is given here.

Columns and labels:
Mus musculus [1] = experiment: In vivo inhibition of IRAK4 in R848-induced C57BL/6 mouse assessed as IFN alpha levels at 33.3 mg/kg, po administered as nanosuspension at 1 hr prior to R848 challenge and measured after 1 hr by ELISA relative to control; type: functional; design: scale not given: the % may be the effect or the level left
Procedure, shortened: (§1)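 C57 black 6 mice were given vehicle or compound as a nanosuspension in MCT (0.5% methyl-cellulose/0.2% tween-80) across a dose range, 1 h before TLR7/8 agonist R848 (resiquimod) stimulation. Blood was drawn 1 h after R848, which is 2 h after compound. Plasma IFNα was measured by ELISA against vehicle-treated, R848-stimulated animals. Plasma drug levels were taken at the same time.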

[2] = molecular target: T1, Interleukin-1 receptor-associated kinase 4 (Homo sapiens, UniProt Q9NWZ3)
T1 sequence (Q9NWZ3 whole entry): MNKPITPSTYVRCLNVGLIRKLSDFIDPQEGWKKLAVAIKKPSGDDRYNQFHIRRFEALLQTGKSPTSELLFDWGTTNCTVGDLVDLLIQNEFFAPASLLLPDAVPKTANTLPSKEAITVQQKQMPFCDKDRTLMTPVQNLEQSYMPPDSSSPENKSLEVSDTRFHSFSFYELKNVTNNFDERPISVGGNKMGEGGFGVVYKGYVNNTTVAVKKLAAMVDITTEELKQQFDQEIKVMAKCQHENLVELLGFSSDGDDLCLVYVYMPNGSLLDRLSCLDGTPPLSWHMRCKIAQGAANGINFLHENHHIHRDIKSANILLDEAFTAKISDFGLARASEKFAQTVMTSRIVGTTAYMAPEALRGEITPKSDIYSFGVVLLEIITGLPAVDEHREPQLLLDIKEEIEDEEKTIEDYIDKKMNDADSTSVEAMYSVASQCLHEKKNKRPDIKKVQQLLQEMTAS

[3] = Protein binding in mouse plasma at 5 uM incubated for 6 hrs by red equilibrium dialysis based LC-MS/MS analysis; type: ADME, cell-free; settings: read-out: PPB (converted)
Mus musculus [4] = experiment: In vivo inhibition of IRAK4 in R848-induced C57BL/6 mouse assessed as inhibition of TNF alpha secretion at 3 mg/kg, po administered as nanosuspension at 1 hr prior to R848 challenge and measured after 1 hr by ELISA; type: functional, organism-based
Procedure, shortened: (§2)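 C57 black 6 mice dosed with vehicle or nanosuspension in 0.5% methyl-cellulose/0.2% tween-80 across a dose range 1 h before stimulation with TLR7/8 agonist R848; blood sampled 1 h after R848 (2 h post-dose). Plasma IFNα, IL-6 and TNFα measured, IFNα by ELISA; compound plasma levels also determined.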

[5] = Oral bioavailability in dog at 1 mg/kg; type: ADME, organism-based, Canis lupus familiaris; settings: in vivo
[6] = AUC (infinity) in rat at 1 mg/kg, iv or po; type: ADME, organism-based; settings: in vivo
Procedure, shortened: (§3)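 Separate intravenous and oral PK studies, each dosed at 1 mg/kg. Plasma AUC was extrapolated to infinity and reported in µM*h. Half-life and oral bioavailability were derived from the same studies.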

[7] = Protein binding in dog plasma at 5 uM incubated for 6 hrs by red equilibrium dialysis based LC-MS/MS analysis; type: ADME, cell-free, Canis lupus familiaris; settings: read-out: PPB (converted)
[8] = Volume of distribution at steady state in mouse at 1 mg/kg, iv or po; type: ADME, organism-based; settings: in vivo, read-out: Vdss
[9] = Volume of distribution at steady state in dog at 1 mg/kg, iv or po; type: ADME, organism-based, Canis lupus familiaris; settings: in vivo, read-out: Vdss
[10] = Clearance in dog plasma at 1 mg/kg, iv or po; type: ADME, organism-based, Canis lupus familiaris
[11] = AUC (infinity) in cynomolgus monkey at 1 mg/kg, iv or po; type: ADME, organism-based, Macaca fascicularis; settings: in vivo; procedure, shortened: as §3
[12] = AUC (infinity) in mouse at 1 mg/kg, iv or po; type: ADME, organism-based; settings: in vivo
[13] = Clearance in cynomolgus monkey plasma at 1 mg/kg, iv or po; type: ADME, organism-based, Macaca fascicularis
[14] = Volume of distribution at steady state in cynomolgus monkey at 1 mg/kg, iv or po; type: ADME, organism-based, Macaca fascicularis; settings: in vivo, read-out: Vdss
[15] = Protein binding in rat plasma at 5 uM incubated for 6 hrs by red equilibrium dialysis based LC-MS/MS analysis; type: ADME, cell-free; settings: read-out: PPB (converted)
[16] = Clearance in rat plasma at 1 mg/kg, iv or po; type: ADME, organism-based
[17] = Half life in cynomolgus monkey at 1 mg/kg, iv or po; type: ADME, organism-based, Macaca fascicularis; settings: in vivo
Mus musculus [18] = experiment: In vivo inhibition of IRAK4 in R848-induced po dosed C57BL/6 mouse assessed as inhibition of IFN alpha secretion administered as nanosuspension at 1 hr prior to R848 challenge and measured after 1 hr by ELISA; type: functional, organism-based; procedure, shortened: as §2
[19] = Oral bioavailability in mouse at 1 mg/kg; type: ADME, organism-based; settings: in vivo
[20] = Oral bioavailability in rat at 1 mg/kg; type: ADME, organism-based; settings: in vivo
[21] = Half life in mouse at 1 mg/kg, iv or po; type: ADME, organism-based; settings: in vivo
Mus musculus [22] = experiment: In vivo inhibition of IRAK4 in R848-induced C57BL/6 mouse assessed as IFN alpha levels at 3.7 mg/kg, po administered as nanosuspension at 1 hr prior to R848 challenge and measured after 1 hr by ELISA relative to control; type: functional; design: scale not given: the % may be the effect or the level left; procedure, shortened: as §1
[23] = Protein binding in human plasma at 5 uM incubated for 6 hrs by red equilibrium dialysis based LC-MS/MS analysis; type: ADME, cell-free
Mus musculus [24] = experiment: In vivo inhibition of IRAK4 in R848-induced C57BL/6 mouse assessed as IL6 level at 100 mg/kg, po administered as nanosuspension at 1 hr prior to R848 challenge and measured after 1 hr by ELISA relative to control; type: functional; design: scale not given: the % may be the effect or the level left
Procedure, shortened: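 C57 black 6 mice were pretreated with vehicle or a compound nanosuspension in 0.5% methyl-cellulose/0.2% tween-80 over a dose range, 1 h before R848 stimulation. Blood was sampled 1 h post-R848, and IL-6 and TNFα levels were compared with vehicle-treated, R848-stimulated mice.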

[25] = Clearance in mouse plasma at 1 mg/kg, iv or po; type: ADME, organism-based
[26] = Half life in dog at 1 mg/kg, iv or po; type: ADME, organism-based, Canis lupus familiaris; settings: in vivo
[27] = Oral bioavailability in cynomolgus monkey at 1 mg/kg; type: ADME, organism-based, Macaca fascicularis; settings: in vivo
[28] = Protein binding in cynomolgus monkey plasma at 5 uM incubated for 6 hrs by red equilibrium dialysis based LC-MS/MS analysis; type: ADME, cell-free, Macaca fascicularis; settings: read-out: PPB (converted)
[29] = Apparent permeability across apical to basolateral side in dog MDCKI cells at 10 uM measured after 60 to 180 mins by lucifer yellow dye based LC-MS/MS analysis; type: ADME, cell-based, Canis lupus familiaris; settings: MDCK
Procedure, shortened: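 Apical-to-basolateral permeability measured in Madin–Darby canine kidney (MDCK) cell monolayers; reported in ×10–6 cm/s.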

[30] = molecular target: T1, Interleukin-1 receptor-associated kinase 4; experiment: Inhibition of recombinant full-length N-terminal His6-tagged human IRAK4 expressed in baculovirus expression system using H-KKARFSRFAGSSPSQSSMVAR peptide as substrate after 90 mins by fluorescence polarisation assay
[31] = AUC (infinity) in dog at 1 mg/kg, iv or po; type: ADME, organism-based, Canis lupus familiaris; settings: in vivo; procedure, shortened: as §3
Mus musculus [32] = experiment: In vivo inhibition of IRAK4 in R848-induced C57BL/6 mouse assessed as IFN alpha levels at 1.2 mg/kg, po administered as nanosuspension at 1 hr prior to R848 challenge and measured after 1 hr by ELISA relative to control; type: functional; design: scale not given: the % may be the effect or the level left; procedure, shortened: as §1
[33] = Half life in rat at 1 mg/kg, iv or po; type: ADME, organism-based; settings: in vivo
Mus musculus [34] = experiment: In vivo inhibition of IRAK4 in R848-induced C57BL/6 mouse assessed as IFN alpha levels at 11.1 mg/kg, po administered as nanosuspension at 1 hr prior to R848 challenge and measured after 1 hr by ELISA relative to control; type: functional; design: scale not given: the % may be the effect or the level left; procedure, shortened: as §1
Mus musculus [35] = experiment: In vivo inhibition of IRAK4 in R848-induced po dosed C57BL/6 mouse assessed as inhibition of IL-6 secretion administered as nanosuspension at 1 hr prior to R848 challenge and measured after 1 hr by ELISA; type: functional, organism-based; procedure, shortened: as §2
[36] = Volume of distribution at steady state in rat at 1 mg/kg, iv or po; type: ADME, organism-based; settings: in vivo, read-out: Vdss
Mus musculus [37] = experiment: In vivo inhibition of IRAK4 in R848-induced po dosed C57BL/6 mouse assessed as inhibition of TNFalpha secretion administered as nanosuspension at 1 hr prior to R848 challenge and measured after 1 hr by ELISA; type: functional, organism-based; procedure, shortened: as §2

CC(C)(O)[C@H](F)CN1Cc2cc(NC(=O)c3cnn4cccnc34)c(N3CCOCC3)cc2C1=O
Activity (Mus musculus [1]): -53% | IC50 [2]: 190 nM | fraction unbound at 6 h, 5 µM [3]: 0.058 | inhibition (Mus musculus [4]): Active | bioavailability [5]: 109% | AUC(0-inf) [6]: 3.8 µM·h | fraction unbound at 6 h, 5 µM [7]: 0.224 | Vd [8]: 2.2 L/kg | Vd [9]: 3.7 L/kg | clearance [10]: 11.3 mL/min/kg | AUC(0-inf) [11]: 2.2 µM·h | AUC(0-inf) [12]: 1.2 µM·h | clearance [13]: 15.8 mL/min/kg | Vd [14]: 3.7 L/kg | fraction unbound at 6 h, 5 µM [15]: 0.086 | clearance [16]: 9.2 mL/min/kg | half-life [17]: 5.4 h | inhibition (Mus musculus [18]): Dose-dependent effect | bioavailability [19]: 34% | bioavailability [20]: 31% | half-life [21]: 1.9 h | Activity (Mus musculus [22]): -24% | PPB [23]: 72.4% | Activity (Mus musculus [24]): -64% | clearance [25]: 29 mL/min/kg | half-life [26]: 4.1 h | bioavailability [27]: 47% | fraction unbound at 6 h, 5 µM [28]: 0.332 | Papp A→B at 10 µM [29]: 9.1 to 9.2 ×10⁻⁶ cm/s | Ki [30]: 1.4 nM | AUC(0-inf) [31]: 3.1 µM·h | Activity (Mus musculus [32]): -12% | half-life [33]: 1.6 h | Activity (Mus musculus [34]): -45% | inhibition (Mus musculus [35]): Dose-dependent effect | Vd [36]: 0.95 L/kg | inhibition (Mus musculus [37]): Dose-dependent effect
